Measured values as given in ChEMBL document CHEMBL5344459, “Suppressive Effects of Neuromedin U Receptor 2-Selective Peptide Agonists on Appetite and Prolactin Secretion in Mice” (2024).
Activity calls are given as the source filed them. The calls are words filed in the database; no cut-off is given here. Non-standard residues stand in square brackets, D forms with d. Residues, ends and D or L forms follow the SMILES beside them. *: point of attachment. Propanoyl(3-cHex) = O=C(CCC1CCCCC1)*; Dab = NCC[C@H](N)C(=O)O

How the values were obtained:
Mus musculus [1] = test: Induction of stress related behaviour in ddY mouse assessed as increase in cumulative grooming time at 200 nmol administered intranasally and measured after 24 hrs by open field test; assay type: functional; conditions: route nas
How it was run: (§1)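 Open field (40 × 40 × 50 cm) with video tracking at 45 min and 24 h after i.n. dosing (200 nmol); total distance, cumulative grooming time, and inner ratio (% time in central 20 × 20 cm zone) scored. N = 8, mean ± SD; two-way repeated measures ANOVA, Tukey–Kramer.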

Mus musculus [2] = test: Suppression of appetite in ddY mouse assessed as decrease in body weight gain at 200 nmol administered intranasally as single dose on day 0; assay type: functional, organism-based; conditions: route nas
How it was run: (§2)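 Single i.n. dose (200 nmol) or saline vehicle given on day 0; mice housed individually, with body weight, food and water consumed recorded daily. N = 8 per group, mean ± SD; two-way repeated measures ANOVA followed by Tukey–Kramer test.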

Mus musculus [3] = test: Suppression of restrain stress-induced plasma prolactin level in C57BL/6J mouse at 200 nmol administered intranasally followed by exposure to restraint stress for 40 mins by ELISA; assay type: functional, organism-based; conditions: route nas
Mus musculus [4] = test: Suppression of restrain stress-induced plasma prolactin level in C57BL/6J mouse at 20 nmol administered intranasally and 50 mins later exposure to restraint stress for 40 mins by ELISA; assay type: functional, organism-based; conditions: route nas, time 90.0 min
Mus musculus [5] = test: Induction of anxiety-like behaviour in ddY mouse assessed as decrease in inner ratio at 200 nmol administered intranasally and measured after 45 mins by open field test; assay type: functional; conditions: route nas; how it was run: as §1
Mus musculus [6] = test: Effect on total distance travelled in ddY mouse at 200 nmol administered intranasally and measured after 45 mins by open field test; assay type: functional; conditions: route nas; how it was run: as §1
Mus musculus [7] = test: Induction of stress related behaviour in ddY mouse assessed as increase in cumulative grooming time at 200 nmol administered intranasally and measured after 3 hrs by open field test; assay type: functional; conditions: route nas
Mus musculus [8] = test: Induction of stress related behaviour in ddY mouse assessed as increase in cumulative grooming time at 200 nmol administered intranasally and measured after 45 mins by open field test; assay type: functional; conditions: route nas; how it was run: as §1
Mus musculus [9] = test: Effect on total distance travelled in ddY mouse at 200 nmol administered intranasally and measured after 3 hrs by open field test; assay type: functional; conditions: route nas
Mus musculus [10] = test: Effect on water intake in ddY mouse at 200 nmol administered intranasally as single dose on day 0 and measured for 3 days; assay type: functional; conditions: route nas, time 3.0 day; how it was run: as §2
Mus musculus [11] = test: Suppression of appetite in ddY mouse assessed as decrease in daily food intake at 200 nmol administered intranasally on day 0 to 2 and measured on days 1 to 3; assay type: functional, organism-based; conditions: route nas, time 3.0 day
How it was run: (§3)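 Daily i.n. dosing (200 nmol) or saline vehicle on days 0–2 in individually housed mice; body weight (relative to day 0), daily food intake and water intake recorded daily. N = 8, mean ± SD; two-way repeated measures ANOVA with Tukey–Kramer test.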

Mus musculus [12] = test: Induction of anxiety-like behaviour in ddY mouse assessed as decrease in inner ratio at 200 nmol administered intranasally and measured after 24 hrs by open field test; assay type: functional; conditions: route nas; how it was run: as §1
Mus musculus [13] = test: Suppression of appetite in ddY mouse assessed as decrease in food consumption at 200 nmol administered intranasally as single dose on day 0 and measured on day 1; assay type: functional, organism-based; conditions: route nas, time 1.0 day; how it was run: as §2
Mus musculus [14] = test: Suppression of restrain stress-induced plasma prolactin level in C57BL/6J mouse assessed as prolactin level at 20 nmol administered intranasally followed by exposure to restraint stress for 40 mins by ELISA (reference value: 2.04 +/-0.95 ng/ml); assay type: functional; conditions: route nas
Mus musculus [15] = test: Induction of anxiety-like behaviour in ddY mouse assessed as decrease in inner ratio at 200 nmol administered intranasally and measured after 3 hrs by open field test; assay type: functional; conditions: route nas
Mus musculus [16] = test: Suppression of plasma prolactin level in C57BL/6J mouse assessed as prolactin level at 20 nmol administered intranasally by ELISA (reference value: 0.45 +/-0.14 ng/ml); assay type: functional; conditions: route nas
Mus musculus [17] = test: Increase in water intake in ddY mouse at 200 nmol administered intranasally on days 0 to 2 and measured on days 4 to 5; assay type: functional; conditions: route nas, time 4-5 day; how it was run: as §3
Mus musculus [18] = test: Suppression of appetite in ddY mouse assessed as body weight at 200 nmol administered intranasally on days 0 to 2 and measured for 3 days relative to day 0; assay type: functional; conditions: route nas, time 3 day; how it was run: as §3

With `CC(C)C[C@H](NC(=O)CCC1CCCCC1)C(=O)N[C@@H](CC(C)C)C(=O)N[C@@H](CCN)C(=O)N1CCC[C@H]1C(=O)N[C@@H](CCCNC(=N)N)C(=O)N[C@@H](CC(N)=O)C(N)=O` ({Propanoyl(3-cHex)}-LL[Dab]PRN-NH2) the Activity (Mus musculus [1]) was “inactive”, the inhibition (Mus musculus [2]) was “Active” and the inhibition (Mus musculus [3]) was “Active”. The inhibition (Mus musculus [4]) was “inactive”, the Activity (Mus musculus [5]) was “Active” and the Activity (Mus musculus [6]) was “inactive”. For the same compound, the Activity (Mus musculus [7]) was “inactive”, the Activity (Mus musculus [8]) was “Active” and the Activity (Mus musculus [9]) was “inactive”. For the same compound, the Activity (Mus musculus [10]) was “inactive”, the inhibition (Mus musculus [11]) was “Active” and the Activity (Mus musculus [12]) was “inactive”. The inhibition (Mus musculus [13]) was “Active”, the Activity (Mus musculus [14]) was 0.49 ng/mL and the Activity (Mus musculus [15]) was “inactive”. The Activity (Mus musculus [16]) was less than 0.15 ng/mL, the Activity (Mus musculus [17]) was “Active” and the Activity (Mus musculus [18]) was less than 100%.
